IEC-6 tox: cytotoxicity in IEC-6 intestinal epithelial cells, primary screen, cytotoxicity control for KLF5 inhibitor project, cell-based, luminescence; IEC-6 cytotoxicity, luminescence viability; inhibition, % at 5 µM; actives 0.78% (n = 290,000); in the data active = inhibition above about 22%;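 also: 0% = plate median of test compound wells and 100% = cytotoxic reference compound wells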
bCat nuc transl: modulators of beta-catenin nuclear translocation, primary screen, imaging, HeLa cells, immunofluorescence, high-content. nuclear translocation activity, % at 5 µM. actives 0.3% (n = 190,000). AID 1665, 2009;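 active = nuclear translocation activity above 50% at 5 µM, with a well cell count of 50 or more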;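 also: per-cell ratio of nuclear to cytoplasmic median beta-catenin stain intensity; plate controls were DMSO negative control for no effect and GSK-3 inhibitor IX positive control for full effect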
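Technique: fluorescence imaging of beta-catenin antibody stain plus DAPI / Material: human HeLa cell line / Incubation: compound treatment 24 h, 37°C, 5% CO2 / Read-out basis: % activation of per-cell nuclear versus cytoplasmic median beta-catenin signal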
BaF3 parental: parental Ba/F3 cell viability inhibition, counter-screen for JAK2V617F inhibitor project, murine pro-B, CellTiter-Glo luminescence; CellTiter-Glo ATP luminescence; inhibition, % at 5.6 µM; actives 1.1% (n = 220,000); AID 1486, 2009;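 active = inhibition above a per-campaign cutoff, the mean inhibition of all tested compounds plus 3 SD, cut at about 27% in these data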;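 also: 0% = DMSO wells and 100% = JAK Inhibitor I control wells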
Ba/F3 V617F tox: reduced viability of JAK2V617F-dependent Ba/F3 cells, primary screen, JAK2V617F inhibitor project, cell-based, Ba/F3 EpoR-JAK2V617F, luminescence; ATP luminescence; inhibition, % at 5.6 µM; actives 1.1% (n = 220,000);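 active = inhibition above the campaign mean plus 3 SD over all tested compounds, cut at about 24% in these data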;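 also: cytokine-independent growth of Ba/F3 cells driven by EpoR plus mutant JAK2; 0% = DMSO-treated cells and 100% = JAK inhibitor I control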
APP transl inh: inhibitors of APP translation via 5'UTR reporter, primary screen, APP 5'UTR luciferase, SH-SY5Y cells. SH-SY5Y APP 5'UTR-luciferase reporter, luminescence. inhibition, % at 2 µM. actives 0.82% (n = 190,000). AID 1285, 2008;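 active = inhibition above a set limit, derived from the sample mean plus 3 SD, cut at about 45% in these data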
MT stabilize HCS: microtubule stabilizers in HeLa cells, primary screen, imaging, high-content imaging. actives 0.83% (n = 200,000). HeLa tubulin immunostaining HCS, 24 h; share of cells brighter than vehicle mean+2SD. AID 2205, 2009. % tubulin-high responders, % at 10 µM;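 active = plate Z-score above 3 for both tubulin-high and condensed-nucleus cell shares, with cell loss under 80%, at 10 µM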;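 also: anti alpha tubulin signal scored within the nucleus-defined area of each cell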
BaF3 tox 2: parental Ba/F3 cell viability inhibition, counter-screen for JAK2V617F inhibitor project, murine pro-B, CellTiter-Glo luminescence | shares compounds with Ba/F3 V617F tox | cells kept alive by added IL-3 | inhibition, % at 5.6 µM | actives 31% (n = 580) | AID 1520, 2009;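 active = cell growth inhibition above the hit limit set in the earlier mutant JAK2 cell screen, cut at about 27% in these data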;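 also: plate controls were DMSO-treated cells for no effect and JAK Inhibitor I control wells for full effect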
JAK2V617F confrm: viability loss in Ba/F3 EpoR-JAK2V617F cells, confirmation, JAK2V617F inhibitor project, cell-based, luminescence, triplicate; shares compounds with Ba/F3 V617F tox; CellTiter-Glo luminescence; inhibition, % at 5.6 µM; actives 66% (n = 580); AID 1521, 2009;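 active = mean inhibition above the hit cutoff derived in the earlier primary screen, cut at about 25% in these data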;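 also: 0% = DMSO-treated cells and 100% = JAK inhibitor I control wells; higher means lower luminescence from reduced cell ATP and viability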
* hit, by the source's call; u = inconclusive; x = no result shown. Only some compounds are listed: those with a hit (about 2.2% of all), similar ones and a draw of the others.

SMILES	IEC-6 tox	bCat nuc transl	BaF3 parental	Ba/F3 V617F tox	APP transl inh	MT stabilize HCS	BaF3 tox 2	JAK2V617F confrm
CCN(CC)S(=O)(=O)c1ccc(N/N=C/c2ccc(O)cc2O)nc1	16.5	x	6.4	49.8*	80.9*	2.2	83.3*	92.6*
Cc1nc2c(=O)n(C)c(=O)n(C)c2nc1Cl	18.7	3.8	8.6	38.8*	45.5*	4.9	17.0	61.6*
O=C(O)CCn1nnc(-c2cccs2)n1	4.0	-0.5	1.9	1.8	4.2	5.1	x	x
O=C(O)/C=C\C(=O)Nc1ccccc1C#Cc1ccc(Br)cc1	9.4	-1.6	22.9	35.8*	-157.8	0.9	1.3	14.6
CCOC(=O)Nc1ccc2c(c1)N(C(=O)CCN1CCOCC1)c1ccccc1S2=O (centres undefined)	9.6	1.7	3.6	40.9*	13.2	3.4	-1.6	23.2
COc1ccccc1N1CCN(CCOc2c(OC)cccc2OC)CC1	6.5	x	4.6	26.0*	11.7	1.3	-2.6	22.1
CC(=O)C1=C(c2ccc(Br)cc2)C(=O)c2ccccc2C1=O	5.7	1.6	-0.1	26.3*	68.3*	4.0	105.3*	98.3*
S=C(Nc1ccc(Cl)cc1)c1nc2ccccc2s1	0.4	8.9	-0.7	-2.4	-64.8	3.8	x	x
CCc1ccc(CN2CCC(N3CCC(C(=O)N4CCCC4)CC3)CC2)o1	-8.0	x	x	x	x	x	x	x
Cc1ccc(OCC(O)CN2CCOCC2)c(C)c1 (centres undefined)	-2.0	x	x	x	x	x	x	x
COC(=O)CCCC(=O)NCC1(N(C)Cc2ccccc2)Cc2ccccc2C1	-6.1	x	x	x	x	x	x	x
Oc1ccc(/C=N/Nc2nccnc2Cl)c(O)c1	-2.7	x	8.0	32.5*	x	3.6	71.5*	90.5*
CCCC(O)(c1ccc(CC)cc1)C(CN1CCOCC1)c1ccccc1 (centres undefined)	-8.2	x	x	x	x	x	x	x
O=C1CCCN1CCCN=c1c([N+](=O)[O-])nn(-c2ccc(Cl)cc2)n1O	17.8	-3.3	24.7	32.0*	5.6	17.9	8.1	38.1*
Clc1ccc2c(c1)C(N1CCNCC1)Cc1ccccc1S2 (centres undefined)	12.0	-5.8	8.1	7.8	4.1	67.2	x	x
O=C1C2C3C=CC(C3)C2C(=O)N1c1ccc2c(c1)OCO2 (centres undefined)	2.9	0.3	1.7	57.5*	-6.2	6.5	-6.5	-5.8
COc1ccccc1CN(C(=O)CNC(=O)c1ccco1)C(C(=O)NCC1CCCO1)c1ccc(OC)c(OC)c1 (centres undefined)	4.0	x	x	x	x	x	x	x
COC(C(=O)N/N=C(\C)c1ccc(C(C)(C)C)cc1)c1ccccc1 (centres undefined)	14.8	x	x	x	x	x	x	x
COc1cccc(/C=N/Nc2nc3ccccc3[nH]2)c1O	4.7	0.8	21.1	77.2*	x	x	59.0*	88.8*
O=C(NCc1ccccc1)c1ccc(NC(=O)c2ccccc2F)cc1	4.5	x	x	x	x	x	x	x
COc1ccccc1NC(=O)CNC(c1ccccc1)c1ccccc1	-7.1	x	x	x	x	x	x	x
COc1ccc(N2CCc3c(C)nc4c(OC)cc(OC)cc4c32)cc1	7.8	0.3	5.6	5.1	-8.7	2.9	x	x
O=C(Nc1cccs1)Nc1c(F)cc(F)cc1Br	5.8	x	9.4	-1.6	-14.3	1.2	x	x
Cc1nn2c(NCCN3CCOCC3)c3c(nc2c1-c1ccccc1)CCCC3	0.6	0.8	2.5	0.1	x	x	x	x
Cc1cc(NC(=O)CSc2nc(-c3ccco3)cc(C(F)(F)F)n2)no1	45.6*	3.9	4.6	60.7*	18.4	39.1*	48.4*	90.5*
SMILES	IEC-6 tox	bCat nuc transl	BaF3 parental	Ba/F3 V617F tox	APP transl inh	MT stabilize HCS	BaF3 tox 2	JAK2V617F confrm
COc1ccccc1-c1nnc(Sc2nc([N+](=O)[O-])nn2C)o1	13.8	4.3	19.1	60.3*	x	3.7	5.8	86.8*
CCS(=O)(=O)CCSc1nc(C)cc(C)c1C#N	-9.9	-2.0	7.1	99.5*	6.2	5.7	-0.7	-7.4
COc1ccc(Nc2nc(N)nc(CCl)n2)cc1	5.5	0.5	-1.0	45.2*	x	x	-0.6	65.5*
Cc1ccc(C=Nc2ccccc2C(=O)Nc2ccccc2)cc1	0.1	-1.5	6.7	-0.1	18.8	3.9	x	x
CCOC(=O)c1c(C)[nH]c(C(=O)N/N=C/c2cc([N+](=O)[O-])ccc2O)c1C	10.6	x	x	x	x	x	x	x
O=[N+]([O-])c1cnc(Sc2ccncn2)s1	11.8	1.5	-6.5	72.8*	x	x	29.4*	96.5*
COc1ccc(C(=O)N/C(=C\c2ccccc2)C(=O)Nc2ccc(C(=O)NCC(=O)O)cc2)cc1	4.2	x	x	x	x	x	x	x
Cc1ccc(C=Nc2ccccc2C(N)=O)cc1	16.4	x	21.9	41.9*	17.4	30.6*	36.7*	77.7*
CCOc1ccc(NC(=O)C2CCCN2S(=O)(=O)c2ccc(OCC)cc2)cc1 (centres undefined)	6.0	x	x	x	x	x	x	x
CCCOc1ccc(C(=O)C(CN2CCOCC2)c2ccccc2)cc1 (centres undefined)	-5.1	u	11.7	46.2*	16.8	1.8	9.7	97.3*
CC[C@H](C)C(=O)O[C@H]1C[C@@H](C)C=C2C=C[C@H](C)[C@H](CC[C@@H]3C[C@@H](O)CC(=O)O3)[C@H]21	-3.0	x	7.7	2.8	8.3	6.0	x	x
CCOC(=O)N1CCN(Cc2ccc(O)c3ncccc23)CC1	7.0	2.1	6.6	3.3	11.3	2.5	x	x
Oc1c(C(Nc2nc3ccccc3s2)c2ccco2)ccc2cccnc12 (centres undefined)	0.7	1.6	7.4	26.0*	68.5*	24.4	35.2*	88.9*
Cc1cc(C)cc(Oc2nc3ccccn3c(=O)c2/C=C(\C#N)C(=O)NC2CCS(=O)(=O)C2)c1 (centres undefined)	-4.8	-0.7	-4.8	-2.1	x	x	x	x
CC(C)(C)/C(O)=C/c1nc2cc(Cl)ccc2oc1=O	-1.4	-0.2	5.1	36.9*	x	x	8.4	78.3*
COc1ccc(C(C(=O)NC2CCCCC2)N(C(=O)CCl)c2ccc(C)cc2)cc1 (centres undefined)	1.6	1.4	4.5	0.7	5.8	5.1	x	x
Cc1ccc(-n2c(=O)c3sccc3n(CC(=O)NCc3ccco3)c2=O)cc1	-0.9	-1.1	2.6	-5.8	14.5	3.9	x	x
CCCc1nc(SCC(=O)N2CCCCCC2)c2c(=O)n(C)c(=O)n(C)c2n1	-4.9	x	x	x	x	x	x	x
COc1ccc(-n2nnnc2SCC(=O)c2ccc(O)c(O)c2)cc1	8.6	1.1	5.8	52.3*	-1.8	4.4	-0.8	79.2*
COc1cccc(C(=O)COc2cccc(NC(=O)c3cccc([N+](=O)[O-])c3)c2)c1	2.9	-2.3	10.4	42.1*	-4.3	0.8	-2.7	-9.5
Nc1nc(C(=O)N2CCOCC2)nn1S(=O)(=O)c1ccc(Cl)cc1	-1.8	x	13.2	6.7	4.5	2.0	x	x
